# In the library only some 3.1% were active in any assay of this set; here they are far more common.
# aDG glyco up: alpha-DG glycosylation activation | activation, % at 10 µM | AID 624168 | actives 0.22% (n = 360,000) | Pro5-aDG cells, alpha-DG glycosylation AlphaScreen (IIH6); 0% Pro5, 100% B10-LARGE cell signal;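 active means activation of at least 8% versus controls, or a plate z-score of at least 8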;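 further: Pro5 are CHO cells carrying HIG-tagged alpha-DG that lacks glycosylation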
# Hep lipid drop: modulators of hepatic lipid droplet formation | AML12 mouse hepatocytes, oleate lipid droplets, BODIPY imaging | inhibition, % at 6.5 µM | actives 0.4% (n = 240,000) | AID 1656;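 active means lipid droplet intensity inhibited by at least 50%, with more than 500 cells counted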
#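 Material – AML12 mouse liver cells · Also added – oleate loading, 100 µM · Compound dosing – 6.5 µM single-point dosing · Times – overnight treatment with compound plus oleate · Measured by – fluorescence imaging, 20x objective, two fields per well · Read-out – percent inhibition of filter-corrected integrated lipid droplet intensity per well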
# MPTP block: blocks calcium-induced mitochondrial swelling. AID 602449. isolated mouse mitochondria, Ca2+ swelling absorbance, 30 min. inhibition, % at 10 µM. actives 1.4% (n = 360,000);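 active means inhibition of 50% or more, scaled per plate between neutral and stimulator controls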;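 further: 0% = DMSO wells given calcium and 100% = 1 mM EGTA wells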
# ADAM10 inh: inhibitors of human ADAM10 | recombinant ADAM10, EDANS/DABCYL FRET peptide cleavage, 3 h | actives 0.62% (n = 370,000) | O14672 | inhibition, % at 7 µM;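 active means inhibition above a per-campaign cutoff equal to the mean of compounds falling between control-based bounds plus 3 SD, cut at about 20% in these data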;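 further: 0% = DMSO wells while the 100% control is not disclosed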
# V-ATPase pH: regulators of yeast V-ATPase proton transport. S. cerevisiae, pHLuorin cytosolic pH fluorescence. response, % at 10 µM. actives 0.37% (n = 350,000); in the data active means response mostly above about 7.3%, no sharp cut-off; inactive means mostly below about 5.4%; further: actives read high
# ADAM17 inh: ADAM17 inhibition, QFRET primary screen | inhibition, % at 6.95 µM | recombinant ADAM17, EDANS/DABCYL FRET peptide cleavage | actives 0.83% (n = 370,000);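 active means inhibition above the mean of compounds lying between control limits plus 3 SD, set per campaign, cut at about 8.5% in these data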;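 further: 0% = DMSO-only wells as the low control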
# Target sequence (P78536 215-824 limits assumed): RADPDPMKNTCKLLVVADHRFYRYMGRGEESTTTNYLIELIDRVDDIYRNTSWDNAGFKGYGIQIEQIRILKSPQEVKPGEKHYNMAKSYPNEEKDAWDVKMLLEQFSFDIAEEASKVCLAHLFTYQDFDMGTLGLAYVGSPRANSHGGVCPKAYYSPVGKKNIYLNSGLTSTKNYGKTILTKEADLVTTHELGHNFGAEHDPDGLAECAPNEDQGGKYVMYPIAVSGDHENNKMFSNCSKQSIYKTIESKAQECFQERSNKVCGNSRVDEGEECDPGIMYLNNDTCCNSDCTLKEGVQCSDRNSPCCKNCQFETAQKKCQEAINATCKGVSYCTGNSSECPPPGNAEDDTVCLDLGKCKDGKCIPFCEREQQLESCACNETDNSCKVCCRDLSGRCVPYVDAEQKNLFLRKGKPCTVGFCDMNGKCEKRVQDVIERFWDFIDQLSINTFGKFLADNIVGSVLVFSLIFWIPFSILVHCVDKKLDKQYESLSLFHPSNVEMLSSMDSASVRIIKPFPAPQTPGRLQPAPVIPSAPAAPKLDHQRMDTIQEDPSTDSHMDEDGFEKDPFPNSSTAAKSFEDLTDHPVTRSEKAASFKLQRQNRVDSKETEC
# ADAM10 ctr: ADAM10 inhibition, counter-screen for ADAM17 exosite hits. shares compounds with ADAM17 inh. recombinant ADAM10, EDANS/DABCYL FRET peptide cleavage, 3 h. inhibition, % at 6.95 µM. actives 47% (n = 2,900). AID 743256;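 active means mean inhibition over the triplicate runs exceeds the activity threshold set in the earlier primary screen, cut at about 20% in these data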;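 further: 0% = DMSO wells and 100% = marimastat wells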
# ADAM17 confirm: confirmation of inhibitors of human ADAM17. shares compounds with ADAM17 inh. recombinant ADAM17, EDANS/DABCYL QFRET peptide cleavage. inhibition, % at 6.95 µM. actives 65% (n = 2,900);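 active means mean inhibition across replicates above the hit cutoff set in the primary screen, cut at about 8.5% in these data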;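 further: 0% = DMSO wells and 100% = marimastat wells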
# Starred values were filed as active, the others as inactive; / = not tested or not shown.
SMILES,aDG glyco up,Hep lipid drop,MPTP block,ADAM10 inh,V-ATPase pH,ADAM17 inh,ADAM10 ctr,ADAM17 confirm
O=c1oc2ccccc2c(NCc2ccccc2)c1[N+](=O)[O-],0.0,-6.9,4.1,-3.0,-1.9,-1.4,/,/
CCC1CCC2(CC1)NC(=O)N(CC(=O)c1c(C)[nH]c3ccccc13)C2=O (stereo unspecified),-0.1,-35.5,-23.7,18.4,-2.5,8.9*,4.1,7.9
Cn1c(N)c(C(=O)c2ccc(Cl)cc2)c(=O)n(C)c1=O,0.1,-26.9,-0.4,5.3,3.4,4.1,/,/
Cc1cc(N2CCN(C(C(=O)NC3CCCC3)c3ccc(-c4ccccc4)cc3)CC2)c2ccccc2n1 (stereo unspecified),0.9,/,-1.0,12.6,/,0.8,/,/
CCc1ccc(OCC2c3cc(OC)c(OC)cc3CCN2C(=S)NCCOC)cc1 (stereo unspecified),0.3,30.1,2.8,16.9,0.2,10.1*,39.4*,21.1*
CCN(CC)c1ccc(NC(=O)c2cc3c(OC)cccc3[nH]2)cc1,-0.5,-4.0,0.9,18.1,1.1,16.9*,6.5,8.2
Cc1ccc(S(=O)(=O)Nc2cc(=O)[nH]c(SCc3ccc(Cl)cc3)n2)cc1,0.1,-2.9,7.5,15.6,0.0,12.1*,19.9*,16.6*
COC(=O)CN=C1OC(=O)N2C(=O)C3=C4[C@@H](C[C@H]5C(=O)N(c6ccccc6)C(=O)[C@H]5[C@H]4[C@@]12Cc1ccccc1)[C@H]1C(=O)N(c2ccccc2)C(=O)[C@H]1[C@H]3C,-0.1,-29.2,2.4,13.9,-6.5,9.8*,10.6,6.4
Cc1ccc(C2=NN(S(=O)(=O)c3ccccc3)C(c3ccccc3O)C2)cc1 (stereo unspecified),0.6,8.1,9.9,19.2,/,8.9*,41.7*,22.9*
Cc1cc(N2CCN(C(=O)Oc3ccc(-c4ccccc4)cn3)CC2)c2ccccc2n1,/,/,/,-103.2,/,10.3*,19.6,14.8*
CCOC(=O)Cc1csc(N/N=C/c2ccc(Cl)cc2)n1,-0.2,0.7,-0.9,3.8,-0.7,4.2,/,/
COc1cccc(-c2cc3nc(C)c(C)c(N4CCN(Cc5ccco5)CC4)n3n2)c1,/,/,/,-26.1,/,-5.9,/,/
CC[C@@H](OP(=O)(O)[C@@H](C)N)C(=O)O,/,/,/,-0.1,/,-1.7,/,/
Cc1cc(OC[C@@H](O)CN2CCC(C(O)(c3ccccc3)c3ccccc3)CC2)ccc1Br,/,/,/,10.4,/,6.7,/,/
Oc1cccc2ccc(Nc3ccccn3)nc12,1.2,9.0,3.9,59.8*,0.8,49.6*,31.9*,46.8*
O=C(CNc1cccc(C(F)(F)F)c1)Nc1cccc(S(=O)(=O)N2CCCC2)c1,0.4,/,9.2,8.0,-3.4,6.3,/,/
CCOc1ccc(NS(=O)(=O)c2cc(NC(=O)CCC(=O)c3cccs3)ccc2Cl)cc1,0.4,-25.0,10.0,14.0,2.8,9.1*,18.4,10.3*
CC(C)Cn1c(=O)cc(N2CCN(c3cccc(C(F)(F)F)c3)CC2)[nH]c1=O,/,/,/,-1.9,/,0.2,/,/
C=CCC[C@H](Cc1ccc(F)cc1)C(=O)OC[C@@H](NC(=O)[C@@H](CC=C)CC(=O)N(CCO)Cc1ccccc1)C(C)(C)C,0.1,/,-1.9,19.5,3.4,12.4*,38.4*,19.4*
CCCN(CC(=O)Nc1ccccc1OC)C(=O)c1ccc2[nH]c3c(c2c1)CC(C)CC3 (stereo unspecified),-0.3,/,-0.8,7.6,1.8,12.5*,28.6*,16.3*
CCc1ccc(NC2=CC(=O)CC(c3ccco3)C2)cc1 (stereo unspecified),0.3,/,0.4,14.5,2.3,9.6*,-6.0,2.4
COc1ccc(CSc2nnc(SCC(=O)Nc3ccc(S(N)(=O)=O)cc3)s2)cc1,/,/,/,3.8,/,-0.6,/,/

# Bioassay records as filed in PubChem.
